From the RNAGym collection of RNA variant scans (doi:10.1101/gad.245936.114) come the findings set out here.

The chains are these.
B1: tRNA (parent)
chain: CUCUCGGUAGCCAAGUUGGUUUAAGGCGCAAGACUUUAAUUUAUCACUACGAAAUCUUGAGAUCGGGCGUUCGACUCGCCCCCGGGAGAUUUUUUCCUCGAGCAA

Variants at the floor of the assay were thinned out.

The data set covers variants of B1. Kind of data set: nonsense suppression (GFP-seq) (ratio to wild type); higher = more function; SUP4oc tRNA, yeast GFP reporter sort-seq. An outline of the steps: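 To measure nonsense suppression, tRNA variants from a library carrying ~3% random mutations were integrated into the yeast genome alongside RFP and a GFP ochre reporter under galactose control. Growth took place in raffinose/galactose medium supplemented with 80 mg/L adenine, followed by sorting into GFP/RFP bins and Illumina sequencing of each bin (phred ≥30). For each variant with ≥100 reads and ≥30 cells, the bin median GFP/RFP values were weighted by its estimated cell share per bin and referenced to the unmutated parent tRNA.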
For CUCUCGGUAGCCAAGUUGGUUUAUGGCGCAAGGCUUUAAUUUAUCACUACGAAAUCUUGAGAUCGGGCGUUCGACUCGCCCCCGGGAGAUUUUUUCCUCGAGCAA [A24U A33G], the nonsense suppression was 0.117. Take CUCUCGGUAGCCAAGUUGGUUUAGGGCGUAAGACUUUAAUUUAUCACUACGAAAUCUUGAGAUCGGGCGUUCGACUCGCCCCCGGGAGAUUUUUUCCUCGAGCAA [A24G C29U]: the nonsense suppression was 0.0384. On to CUCUCGGUAGCCAAGUUGGUUUAUGGCGCAAGACUUUAAUUUAUCACUACGAAAUCUUGAGAUCGGGCGUUCGACUCGCCCCCCGGAGAUUUUUUCCUCGAGCAA [A24U G84C], for which the nonsense suppression amounted to 0.107. For the variant CUCUCGGUAGCCAAGUUGGUUUAUGGCGCAAGACUUUAAUUUAUCACUACGAAAUCUUGAGAUCGGGCGUUCGACUCGCCCCCAGGAGAUUUUUUCCUCGAGCAA [A24U G84A], the nonsense suppression is 0.0448.

Regarding CUCUCGGUAGCCAAGUUGGUUUAUGGCGCAAGACUUUAAUUUAUCACUACGAAAUCUUGACAUCGGGCGUUCGACUCGCCCCCGGGAGAUUUUUUCCUCGAGCAA [A24U G61C], the nonsense suppression is no more than 0.026.

Regarding CUCUCGGUAGCCAAGUUGGUUUAUGGCGCAAGACUUUAAUUUAUCACUACGAAAUCUUGAAAUCGGGCGUUCGACUCGCCCCCGGGAGAUUUUUUCCUCGAGCAA [A24U G61A], the nonsense suppression amounted to 0.124. Then CUCUCGGUAGCCAAGUUGGUUUAAAGCGCAAGACUUUAAUUUAUCACUACGAAAUGUUGAGAUCGGGCGUUCGACUCGUCCCCGGGAGAUUUUUUCCUCGAGCAA [G25A C56G C79U], with no more than 0.026; and CUCUCGGUAGCCAAGUUGGUUUAGGGCGCAAGACUUUAAUUUAUCACUACGAAAUCUUGAGAGCGGGCGUUCGACUCGCACCCGCGAGAUUUUUUCCUCGAGCAA [A24G U63G C80A G85C], with no more than 0.026.

Take CUCUCGGUAGCCAAGUUGGUUUAUGGCGCAAGACUUUAAUUUAUCACUACGAAAUCUUGAGAUCGGGCGUUCGACUCGCCCCCGGGAGAUUUUUUCCUCGAGCAA [A24U]: the nonsense suppression was found to be 0.487. In the case of CUCUCGGUAGCCAAGUUGGUUUAUGGCGCAGGACUUUAAUUUAUCACUACGAAAUCUUGAGAUCGGGCGUUCGACUCGCCCCCGGGAGAUUUUUUCCUCGAGCAA [A24U A31G], the nonsense suppression came out at 0.229. On to CUCUCGGUAGCCAAGUUGGUUUAUGGCGAAAGACUUUAAUUUAUCACUACGAAAUCUUGAGAUCGGGCGUUCGACUCGUCCCCGGGAGAUUUUUUCCUCGAGCAA [A24U C29A C79U], for which the nonsense suppression was no more than 0.026. Then CUCUCGGUAGCCAAGUUGGUUUAUGGCGCCAGACUUUAAUUUAUCACUACGAAAUCUUGAGAUCGGGCGUUCGACUCGCCCCAGGGAGAUUUUUUCCUCGAGCAA [A24U A30C C83A], with no more than 0.026; and CUCUCGGUAGCCAAGUUGGUUUAUGGCGCAAGACAUUAAUUUAUCACUACGAAAUCUUGAGAUCGGGCGUUCGACUCGCCCCCGGGAGAUUUUUUCCUCGAGCAA [A24U U35A], with no more than 0.026.

For the variant CUCUCGGUAGCCAAGUUGGUUUAUGGCGCAAGACUUUAAUUUAUCACUACGAAAUCUUGAGUUCGGGCGUUCGACUCGCCCCCGGGAGAUUUUUUCCUCGAGCAA [A24U A62U], the nonsense suppression came to 0.0332. As for CUCUCGGUAGCCAAGUUGGUUUAUGGCGCAAGACUUUAAUUUAUCACUACGAAAUCUUGAGCUCGGGCGUUCGACUCGCCCCCGGGAGAUUUUUUCCUCGAGCAA [A24U A62C], the nonsense suppression is no more than 0.026. For CUCUCGGUAGCCAAGUUGGUUUAUGGCGCAAGACUUUAAUUUAUCACUACGAAAUCUUGAGGUCGGGCGUUCGACUCGCCCCCGGGAGAUUUUUUCCUCGAGCAA [A24U A62G] the value was 0.0414; for CUCUCGGUAGCCAAGUUGGUUUAUGGCGCAAGACUUUAAUUUAUCACUACGAAAUCUUGUGAUCGGGCGUUCGACUCGCCCCCGGGAGAUUUUUUCCUCGAGCAA [A24U A60U], 0.0572; for CUCUCGGUAGCCAAGUUGGUUUAUGGCGCAAGACUUUAAUUUAUCACUACGAAAUCUUGGGAUCGGGCGUUCGACUCGCCCCCGGGAGAUUUUUUCCUCGAGCAA [A24U A60G], 0.0422. Turning to CUCUCGGUAGCCAAGUUGGUUUAUGGCGCAAGACUUUAAUUUAUCACUACGAAAUCUUGAGAUCGGGCGUUCGACUCGCUCCCGGGAGAUUUUUUCCUCGAGCAA [A24U C80U], the nonsense suppression was found to be 0.192. For CUCUCGGUAGCCAAGUUGGUUUAUGGCGCAAGACUUUAAUUUAUCACUACGAAAUCUUGAGACCGGGCGUUCGACUCGCCCCCGGGAGAUUUUUUCCUCGAGCAA [A24U U63C], the nonsense suppression worked out at 0.0344. Then CUCUCGGUAGCCAAGUUGGUUUAUGGCGCAAGACUUUAAUUUAUCACUACGAAAUCUUGAGAACGGGCGUUCGACUCGCCCCCGGGAGAUUUUUUCCUCGAGCAA [A24U U63A], with 0.119. Take CUCUCGGUAGCCAAGUUGGUUUAGGGCGCAAGACUUUAAUUUAUCACUACGAAAUCUUGAGAUCGGGCGGUCGACUCGCCCCCGGGAGAUUUUUUCCUCGAGCAA [A24G U70G]: the nonsense suppression was no more than 0.026.

For the variant CUCUCGGUAGCCAAGUUGGUUUAUGGCGCAAGACUUUAAUUUAUCACUACGAAAUCUUGAGAUCGGGCGUUCGAUUCGCCUCCGGGAGAUUUUUUCCUCGAGCAA [A24U C75U C81U], the nonsense suppression is no more than 0.026. Take CUCUCGGUAGCCAAGUUGGUUUAUGGCGCUAGACUUUAAUUUAUCACUACGAAAUCUUGAGAUCGGGCGUUCGACUCGCCCCCGGGAGAUUUUUUCCUCGAGCAA [A24U A30U]: the nonsense suppression was found to be 0.0403. Then CUCUCGGUAGCCAAGUUGGUUUAUGGCGCGAGACUUUAAUUUAUCACUACGAAAUCUUGAGAUCGGGCGUUCGACUCGCCCCCGGGAGAUUUUUUCCUCGAGCAA [A24U A30G], with 0.148. Then CUCUCGGUAGCCAAGUUGGUUUAGGGCGCAAGACGUUAAUUUAUCACUACGAAAUCUUGAGAUCGGGCGUUCGACUCGCCCCCGGGAGAUUUUUUCCUCGAGCAA [A24G U35G], with no more than 0.026; and CUCUCGGUAGCCAAGUUGGUUUAUGGCGCAAGACUUUAAUUUAUCACUACGAAUUCUUGAGAUCGGGCGUUCGACUCGCCCCCGGGAGAUUUUUUCCUCGAGCAA [A24U A54U], with 0.208.
